Active and inactive are the calls of the source. The rule behind the calls is not given here.
Legend:
[1] = tested on: MCF7; assay: Cytotoxicity against human MCF7 cells by SRB assay; assay type: functional
Summary of the method: (§1)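 Lines from NCI, kept adherent in RPMI-1640 with 5% heat-inactivated FBS, 2 mM glutamine, 50 µg/mL gentamicin, 37 °C, 5% CO2; plated at densities ensuring exponential growth. Growth measured by NCI screening protocol with sulforhodamine B staining; GI50 per NCI method, means ± SEM from 3-6 independent experiments in duplicate. Compounds from DMSO stocks.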

[2] = tested on: TK-10; assay: Cytotoxicity against human TK10 cells by SRB assay; assay type: functional; summary of the method: as §1
[3] = tested on: UACC-62; assay: Cytotoxicity against human UACC62 cells by SRB assay; assay type: functional; summary of the method: as §1
[4] = tested on: NCI-H460; assay: Cytotoxicity against human NCI-H460 cells by SRB assay; assay type: functional; summary of the method: as §1
[5] = tested on: SF-268; assay: Cytotoxicity against human SF268 cells by SRB assay; assay type: functional; summary of the method: as §1
[6] = tested on: T-cell; assay: Inhibition of PHA-induced human T cell proliferation at 100 uM after 24 hrs by MTT assay; assay type: functional, cell-based
[7] = (§2) Inhibition of PHA-induced human T cell proliferation after 24 hrs by MTT assay; assay type: functional, cell-based
Summary of the method: (§3)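 Human peripheral blood mononuclear cells (Histopaque-1077 isolation) stimulated with PHA 10 µg/mL as T-mitogen, in RPMI-1640 with 10% heat-inactivated FBS, 2 mM glutamine; compounds from DMSO stocks; colorimetric MTT read-out; cyclosporin A positive control. IC50 as means ± SEM from 3-6 independent experiments in duplicate.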

[8] = tested on: T-cell; assay: as §2; assay type: functional, cell-based; summary of the method: as §3
[9] = Cytotoxicity against human T cells assessed as cell viability at IC50 after 24 hrs by MTT assay; assay type: cell-based; conditions: read-out: Activity
Summary of the method: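 Peripheral blood mononuclear cells from healthy volunteers (Histopaque-1077), (2-3) × 10⁶ cells/mL in RPMI-1640 with 10% heat-inactivated FBS, 2 mM glutamine, gentamicin, exposed 24 h to compound; MTT (1 mg/mL) 4 h, formazan dissolved in SDS/DMF pH 4.7 overnight at 37 °C, OD 550 nm. Viability as % of unexposed cells; below 70% counted as toxic.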

SMILES | GI50 [1] [µM] | GI50 [2] [µM] | GI50 [3] [µM] | GI50 [4] [µM] | GI50 [5] [µM] | Activity [6] | IC50 [7] [µM] | Activity [8] | viability at 24 h [9] [%]
C[C@H]1[C@H](O)CC[C@@H]2[C@]1(C)CC[C@H]1[C@@]2(C)CC[C@@]2(C)[C@@H]3CC(C)(C)CC[C@]3(C)CC[C@]12C | > 100 | > 100 | > 100 | > 100 | > 100 | inactive | – | – | –
COC(=O)[C@H](C)[C@@]1(C)CC[C@H]2[C@@](C)(CC[C@@]3(C)[C@@H]4CC(C)(C)CC[C@]4(C)CC[C@]23C)[C@@H]1CC=O | > 100 | > 100 | > 100 | > 100 | > 100 | inactive | – | – | –
CC1=C(O)C(=O)C[C@H]2[C@]3(C)CC[C@@]4(C)[C@@H]5CC(C)(C)CC[C@]5(C)CC[C@]4(C)[C@H]3CC[C@]12C | > 100 | > 100 | > 100 | > 100 | > 100 | inactive | – | – | –
C[C@H]1[C@@H](O)CC[C@@H]2[C@]1(C)CC[C@H]1[C@@]2(C)CC[C@@]2(C)[C@@H]3CC(C)(C)CC[C@]3(C)CC[C@]12C [EPIFRIEDELINOL] | > 100 | > 100 | > 100 | > 100 | > 100 | inactive | – | – | –
C[C@H]1C(=O)[C@H](O)C[C@@H]2[C@]1(C)CC[C@H]1[C@@]2(C)CC[C@@]2(C)[C@@H]3CC(C)(C)CC[C@]3(C)CC[C@]12C | 59.5 | 90.5 | 86 | 67.8 | 95.8 | – | 82.3 | Dose-dependent effect | 92.7
C[C@H]1C(=O)CC[C@@H]2[C@]1(C)CC[C@H]1[C@@]2(C)CC[C@@]2(C)[C@@H]3CC(C)(C)CC[C@]3(C)CC[C@]12C [FRIEDELINE] | > 100 | > 100 | > 100 | > 100 | > 100 | inactive | – | – | –
C[C@H]1[C@H](O)C(=O)C[C@@H]2[C@]1(C)CC[C@H]1[C@@]2(C)CC[C@@]2(C)[C@@H]3CC(C)(C)CC[C@]3(C)CC[C@]12C | > 100 | > 100 | > 100 | > 100 | > 100 | inactive | – | – | –
CC(=O)O[C@@H]1CC[C@@H]2[C@](C)(CC[C@H]3[C@@]2(C)CC[C@@]2(C)[C@@H]4CC(C)(C)CC[C@]4(C)CC[C@]32C)[C@H]1C | – | – | – | – | – | inactive | – | – | –
C[C@H]1C(=O)C=C[C@@H]2[C@]1(C)CC[C@H]1[C@@]2(C)CC[C@@]2(C)[C@@H]3CC(C)(C)CC[C@]3(C)CC[C@]12C | > 100 | > 100 | > 100 | > 100 | > 100 | inactive | – | – | –
COc1cccc2c1C(=O)c1c(O)c3c(c(O)c1C2=O)C[C@@](O)(C(=O)CO)C[C@@H]3O[C@H]1C[C@H](N)[C@H](O)[C@H](C)O1 [DOXORUBICIN] | 0.055 | 0.57 | 0.094 | 0.0081 | 0.093 | – | – | – | –
C[C@@H](C(=O)O)[C@@]1(C)CC[C@H]2[C@@](C)(CC[C@@]3(C)[C@@H]4CC(C)(C)CC[C@]4(C)CC[C@]23C)[C@@H]1CC=O | 7 | 10.1 | 9.9 | 5.4 | 17.2 | – | 10.7 | Dose-dependent effect | 89
C[C@H]1[C@@H](O)[C@H](O)C[C@@H]2[C@]1(C)CC[C@H]1[C@@]2(C)CC[C@@]2(C)[C@@H]3CC(C)(C)CC[C@]3(C)CC[C@]12C [PACHYSANDIOL A] | 66.4 | 95.7 | 83.3 | 79.4 | 15.5 | – | 79.1 | Dose-dependent effect | 113

From ChEMBL document CHEMBL1156353, “Synthetic secofriedelane and friedelane derivatives as inhibitors of human lymphocyte proliferation and growth of human cancer cell lines in vitro” (J Nat Prod, 2001)
